Source: ChEMBL document CHEMBL4396885, “Thioether-based 2-aminobenzamide derivatives: Novel HDAC inhibitors with potent in vitro and in vivo antitumor activity” (Eur J Med Chem, 2019)

Columns and labels:
[1] = Half life in ICR mouse at 4 mg/kg, iv after 0.08 to 24 hrs by LC-MS/MS analysis; type: ADME, organism-based; details: in vivo
Method in brief: (§1)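 Male ICR mice (29.7~37.4 g), single iv dose 4 mg/kg in DMSO:40% SBE-β-CD 20:80 (v/v). Retro-orbital blood at 0.08–24 h into EDTA-K2 tubes; plasma protein-precipitated with acetonitrile containing internal standards, analysed by LC-MS/MS; n=3 per time point; noncompartmental analysis.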

[2] = Clearance in ICR mouse at 4 mg/kg, iv after 0.08 to 24 hrs by LC-MS/MS analysis; type: ADME, organism-based; details: in vivo; method in brief: as §1
[3] = Volume of distribution at steady state n ICR mouse at 4 mg/kg, iv after 0.08 to 24 hrs by LC-MS/MS analysis; type: ADME, organism-based; details: in vivo, read-out: Vdss; method in brief: as §1
A549 [4] = test: Cell cycle arrest in human A549 cells assessed as accumulation of cells at S phase at 0.5 uM after 48 hrs by propidium iodide staining-based flow cytometry (reference value: 12.83%); type: functional
A-375 [5] = test: Antiproliferative activity against human A375 cells assessed as growth inhibition at 8 uM after 72 hrs by CCK-8 assay relative to control; type: functional; details: A-375, 72 h, read-out: GI
HeLa [6] = test: Antiproliferative activity against human HeLa cells assessed as growth inhibition at 2 uM after 72 hrs by CCK-8 assay relative to control; type: functional; details: read-out: GI
A549 [7] = test: Induction of apoptosis in human A549 cells assessed as late apoptotic cells at 1 uM after 48 hrs by Annexin V-FITC/propidium iodide staining based flow cytometry (reference value: 0.637%); type: functional
Method in brief: (§2)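 A549 seeded 4×10⁶ cells/well, dosed after 12 h with compound at various concentrations, harvested after 48 h. Resuspended in annexin-binding buffer, stained with Annexin V-FITC and propidium iodide for 15 min in the dark, analysed by flow cytometry; means of three separate experiments.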

[8] = Toxicity against nude Balb/c mouse xenografted with human A549 cells assessed as no change in body weight at 25 mg/kg, ip administered twice per day for 21 days and measured every 3 days during compound dosing; type: organism-based; details: in vivo
Method in brief: (§3)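 Female BALB/c nude mice, 5–6 weeks, implanted s.c. in right axilla with 3×10⁶ A549 cells; randomized at ~95 mm³ tumor volume, 4 per group. Dosed ip 25 mg/kg twice daily for 21 days; vehicle controls got DMA & 5% Solutol HS-15 (5:95). Tumor size (V=length×width²/2) and body weight measured every 3 days; TGI from volume change relative to control.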

A549 [9] = test: Induction of apoptosis in human A549 cells assessed as necrotic cells at 1 uM after 48 hrs by Annexin V-FITC/propidium iodide staining based flow cytometry (reference value: 0.135%); type: functional; method in brief: as §2
A549 [10] = test: Cell cycle arrest in human A549 cells assessed as accumulation of cells at G2/M phase at 2 uM after 48 hrs by propidium iodide staining-based flow cytometry (reference value: 13.62%); type: functional
A549 [11] = test: Antiproliferative activity against human A549 cells assessed as decrease in cell viability after 72 hrs by CCK-8 assay; type: functional, cell-based; details: A549, 72 h
Method in brief: (§4)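 Cells grown to 70–85% confluence (A375, A549, HCT116 in RPMI1640; HeLa, SMMC7721 in DMEM; 10% FBS, 37 °C, 5% CO2), seeded 4000/well, dosed after 12 h across a concentration range, incubated 72 h, then CCK-8 for 1 h; absorbance at 450 nm. IC50 as mean ± SD of three separate experiments.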

A549 [12] = test: Cell cycle arrest in human A549 cells assessed as accumulation of cells at G0/G1 phase at 1 uM after 48 hrs by propidium iodide staining-based flow cytometry (reference value: 73.35%); type: functional
A549 [13] = test: Induction of apoptosis in human A549 cells assessed as viable cells at 1 uM after 48 hrs by Annexin V-FITC/propidium iodide staining based flow cytometry (reference value: 98%); type: functional; details: A549, 48 h, read-out: Activity; method in brief: as §2
HeLa [14] = test: Antiproliferative activity against human HeLa cells assessed as decrease in cell viability after 72 hrs by CCK-8 assay; type: functional, cell-based; method in brief: as §4
A549 [15] = test: Cell cycle arrest in human A549 cells assessed as accumulation of cells at S phase at 2 uM after 48 hrs by propidium iodide staining-based flow cytometry (reference value: 12.83%); type: functional
A549 [16] = test: Induction of apoptosis in human A549 cells assessed as early apoptotic cells at 2 uM after 48 hrs by Annexin V-FITC/propidium iodide staining based flow cytometry (reference value: 1.19%); type: functional; method in brief: as §2
A-375 [17] = test: Antiproliferative activity against human A375 cells assessed as decrease in cell viability after 72 hrs by CCK-8 assay; type: functional, cell-based; details: A-375, 72 h; method in brief: as §4
A549 [18] = test: Induction of apoptosis in human A549 cells assessed as viable cells at 0.5 uM after 48 hrs by Annexin V-FITC/propidium iodide staining based flow cytometry (reference value: 98%); type: functional; details: A549, 48 h, read-out: Activity; method in brief: as §2
A549 [19] = test: Induction of apoptosis in human A549 cells assessed as late apoptotic cells at 2 uM after 48 hrs by Annexin V-FITC/propidium iodide staining based flow cytometry (reference value: 0.637%); type: functional; method in brief: as §2
A549 [20] = test: Induction of apoptosis in human A549 cells assessed as viable cells at 2 uM after 48 hrs by Annexin V-FITC/propidium iodide staining based flow cytometry (reference value: 98%); type: functional; details: A549, 48 h, read-out: Activity; method in brief: as §2
A549 [21] = test: Cell cycle arrest in human A549 cells assessed as accumulation of cells at G0/G1 phase at 0.5 uM after 48 hrs by propidium iodide staining-based flow cytometry (reference value: 73.35%); type: functional
A549 [22] = test: Induction of apoptosis in human A549 cells assessed as necrotic cells at 0.5 uM after 48 hrs by Annexin V-FITC/propidium iodide staining based flow cytometry (reference value: 0.135%); type: functional; method in brief: as §2
A549 [23] = test: Antiproliferative activity against human A549 cells assessed as growth inhibition at 8 uM after 72 hrs by CCK-8 assay relative to control; type: functional; details: A549, 72 h, read-out: GI
A549 [24] = test: Cell cycle arrest in human A549 cells assessed as accumulation of cells at G2/M phase at 1 uM after 48 hrs by propidium iodide staining-based flow cytometry (reference value: 13.62%); type: functional
A549 [25] = test: Cell cycle arrest in human A549 cells assessed as accumulation of cells at S phase at 1 uM after 48 hrs by propidium iodide staining-based flow cytometry (reference value: 12.83%); type: functional
A549 [26] = test: Antitumor activity against human A549 cells xenografted in Balb/c nude mouse assessed as tumor growth inhibition at 25 mg/kg, ip administered twice per day for 21 days relative to control; type: functional; details: 504 h, read-out: TGI; method in brief: as §3
SMMC-7721 [27] = test: Antiproliferative activity against human SMMC7721 cells assessed as growth inhibition at 2 uM after 72 hrs by CCK-8 assay relative to control; type: functional; details: SMMC-7721, 72 h, read-out: GI
A549 [28] = test: Cell cycle arrest in human A549 cells assessed as accumulation of cells at G0/G1 phase at 2 uM after 48 hrs by propidium iodide staining-based flow cytometry (reference value: 73.35%); type: functional
HeLa [29] = test: Antiproliferative activity against human HeLa cells assessed as growth inhibition at 8 uM after 72 hrs by CCK-8 assay relative to control; type: functional; details: read-out: GI
SMMC-7721 [30] = test: Antiproliferative activity against human SMMC7721 cells assessed as growth inhibition at 8 uM after 72 hrs by CCK-8 assay relative to control; type: functional; details: SMMC-7721, 72 h, read-out: GI
A549 [31] = test: Induction of apoptosis in human A549 cells assessed as late apoptotic cells at 0.5 uM after 48 hrs by Annexin V-FITC/propidium iodide staining based flow cytometry (reference value: 0.637%); type: functional; method in brief: as §2
A549 [32] = test: Induction of apoptosis in human A549 cells assessed as early apoptotic cells at 1 uM after 48 hrs by Annexin V-FITC/propidium iodide staining based flow cytometry (reference value: 1.19%); type: functional; method in brief: as §2
SMMC-7721 [33] = test: Antiproliferative activity against human SMMC7721 cells assessed as decrease in cell viability after 72 hrs by CCK-8 assay; type: functional, cell-based; details: SMMC-7721, 72 h; method in brief: as §4
A549 [34] = test: Induction of apoptosis in human A549 cells assessed as necrotic cells at 2 uM after 48 hrs by Annexin V-FITC/propidium iodide staining based flow cytometry (reference value: 0.135%); type: functional; method in brief: as §2
A-375 [35] = test: Antiproliferative activity against human A375 cells assessed as growth inhibition at 2 uM after 72 hrs by CCK-8 assay relative to control; type: functional; details: A-375, 72 h, read-out: GI
A549 [36] = test: Induction of apoptosis in human A549 cells assessed as early apoptotic cells at 0.5 uM after 48 hrs by Annexin V-FITC/propidium iodide staining based flow cytometry (reference value: 1.19%); type: functional; method in brief: as §2
A549 [37] = test: Antiproliferative activity against human A549 cells assessed as growth inhibition at 2 uM after 72 hrs by CCK-8 assay relative to control; type: functional; details: A549, 72 h, read-out: GI
HCT-116 [38] = test: Antiproliferative activity against human HCT116 cells assessed as growth inhibition at 8 uM after 72 hrs by CCK-8 assay relative to control; type: functional; details: HCT-116, 72 h, read-out: GI
HCT-116 [39] = test: Antiproliferative activity against human HCT116 cells assessed as decrease in cell viability after 72 hrs by CCK-8 assay; type: functional, cell-based; details: HCT-116, 72 h; method in brief: as §4
HCT-116 [40] = test: Antiproliferative activity against human HCT116 cells assessed as growth inhibition at 2 uM after 72 hrs by CCK-8 assay relative to control; type: functional; details: HCT-116, 72 h, read-out: GI
A549 [41] = test: Cell cycle arrest in human A549 cells assessed as accumulation of cells at G2/M phase at 0.5 uM after 48 hrs by propidium iodide staining-based flow cytometry (reference value: 13.62%); type: functional

For `Nc1ccccc1NC(=O)c1ccc(COc2ccc(F)cc2)cc1`, the half-life [1] was 33.6 min, the clearance [2] was 118 mL/min/kg and the Vd [3] was 2.33 L/kg.

In the case of `CC(=O)Nc1ccc(C(=O)Nc2ccccc2N)cc1` [TACEDINALINE], the Activity (A549 [4]) is reported as 7.64%, the inhibition of growth at 8 µM (A-375 [5]) is reported as 46.4% and the inhibition of growth at 2 µM (HeLa [6]) is reported as 23.5%. For the same compound, the Activity (A549 [7]) was 5.87%, the Activity [8] was “Non-Toxic” and the Activity (A549 [9]) was 0.521%. For the same compound, the Activity (A549 [10]) was 15.25%, the IC50 (A549 [11]) was 16.4 µM and the Activity (A549 [12]) was 75.86%. For the same compound, the viability at 1 µM (A549 [13]) was 89.7%, the IC50 (HeLa [14]) was 13.4 µM and the Activity (A549 [15]) was 7.37%. For the same compound, the Activity (A549 [16]) was 3.68%, the IC50 (A-375 [17]) was 9.64 µM and the viability at 0.5 µM (A549 [18]) was 92.4%. The Activity (A549 [19]) was 9.92%, the viability at 2 µM (A549 [20]) was 83.3% and the Activity (A549 [21]) was 76.99%. For the same compound, the Activity (A549 [22]) was 4.6%, the inhibition of growth at 8 µM (A549 [23]) was 29.1% and the Activity (A549 [24]) was 17.41%. For the same compound, the Activity (A549 [25]) was 6.73%, the inhibition in vivo at 25 mg/kg (A549 [26]) was 46.8% and the inhibition of growth at 2 µM (SMMC-7721 [27]) was 23.5%. The Activity (A549 [28]) was 77.38%, the inhibition of growth at 8 µM (HeLa [29]) was 29.1% and the inhibition of growth at 8 µM (SMMC-7721 [30]) was 29.1%. The Activity (A549 [31]) was 1.86%, the Activity (A549 [32]) was 3.92% and the IC50 (SMMC-7721 [33]) was 14.1 µM. For the same compound, the Activity (A549 [34]) was 3.15%, the inhibition of growth at 2 µM (A-375 [35]) was 12.8% and the Activity (A549 [36]) was 1.17%. It also gave an inhibition of growth at 2 µM (A549 [37]) of 23.5%, an inhibition of growth at 8 µM (HCT-116 [38]) of 44% and an IC50 (HCT-116 [39]) of 6.39 µM. The inhibition of growth at 2 µM (HCT-116 [40]) was 13% and the Activity (A549 [41]) was 15.37%.
